Results reported in ChEMBL document CHEMBL2331496 (Eur J Med Chem, 2013).
Calls of active or inactive are those of the source. No cut-off for these calls is given here.

Experiments:
[1] = test system: Human immunodeficiency virus 1; experiment: Antiviral activity against HIV1 NL4.3 infected in 293T cells assessed as aberrant core at 5 ug/ml after 2 days by electron microscopic analysis; assay type: functional, organism-based
293T = experiment: Inhibition of HIV1 NL4.3 CA-SP1 cleavage infected in 293T cells after 2 days by Western blot analysis; assay type: cell-based; settings: Human immunodeficiency virus 1
[2] = test system: Human immunodeficiency virus; experiment: Antiviral activity against HIV infected in H9 cells; assay type: functional, organism-based; settings: Human immunodeficiency virus 1, H9
[3] = test system: Human immunodeficiency virus 1; experiment: Antiviral activity against HIV1 NL4.3 infected in 293T cells assessed as acentric core at 5 ug/ml after 2 days by electron microscopic analysis; assay type: functional, organism-based
[4] = test system: Human immunodeficiency virus 1; experiment: Antiviral activity against HIV1 NL4.3 infected in 293T cells assessed as spherical core at 5 ug/ml after 2 days by electron microscopic analysis; assay type: functional, organism-based
[5] = Ratio of compound selectivity index to bevirimat selectivity index for HIV1 NL4.3 over human MAGIC-5B cells
[6] = test system: Human immunodeficiency virus 1; experiment: Antiviral activity against HIV1 NL4.3 infected in MAGIC-5B cells after 48 hrs by beta-galactosidase reporter gene assay; assay type: functional, organism-based; settings: Human immunodeficiency virus 1, NL4.3, 48 h
How it was run: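 MAGIC-5B indicator cells (beta-galactosidase under the HIV-1 LTR), 8×10^4 per well, were exposed to these supernatants. After 48 h, ONPG hydrolysis was read in lysates and normalised to total protein.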

[7] = Selectivity index, ratio of CC50 for human MAGIC-5B cells to IC50 for HIV1 NL4.3; assay type: functional
[8] = Cytotoxicity against human MAGIC-5B cells after 48 hrs by MTT assay; assay type: cell-based
[9] = test system: Human immunodeficiency virus 1; experiment: Binding affinity to HIV1 NL4.3 CA-SP1 at 550 uM by chemical shift pertubation NMR analysis
How it was run: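 2D 1H-1H NOESY of CA-SP1-NC peptide (250 uM) with and without ligand (550 uM). pH 3.8 in H2O/TFE 70/30 (to prevent aggregation) with 1% DMSO-d6. Spectral width 5296.6 Hz, excitation-sculpting water suppression, 250 ms NOE mixing time. Chemical-shift perturbation of the wild-type junction plotted per residue.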

SMILES	Activity [1]	inhibition (293T)	EC50 [2] [µM]	Activity [3]	Activity [4]	Ratio [5]	IC50 [6] [µM]	Ratio CC50/IC50 [7]	CC50 at 48 h [8] [µM]	Activity [9]
C=C(C)[C@@H]1CC[C@]2(C(=O)O)CC[C@]3(C)[C@H](CC[C@@H]4[C@@]5(C)CC[C@H](OC(=O)CC(C)(C)C(=O)O)C(C)(C)[C@@H]5CC[C@]43C)[C@@H]12 [BEVIRIMAT]	Active	Active	> 0.00035	Active	Active					
C=C(C)[C@@H]1CC[C@]2(C(=O)NCCN)CC[C@]3(C)[C@H](CC[C@@H]4[C@@]5(C)CC[C@H](OC(=O)CC(C)(C)C(=O)O)C(C)(C)[C@@H]5CC[C@]43C)[C@@H]12	Active	Active		Active	Active	2	0.016	2118.75	33.9	Active
C=C(C)[C@@H]1CC[C@]2(C(=O)O)CC[C@]3(C)[C@H](CC[C@@H]4[C@@]5(C)CC[C@H](O)C(C)(C)[C@@H]5CC[C@]43C)[C@@H]12 [BETULINIC ACID]	inactive	inactive		inactive	inactive		5.32	0.85	4.52	
C=C(C)[C@@H]1CC[C@]2(C(=O)N[C@@H](CCCCNC(=O)OC(C)(C)C)C(=O)O)CC[C@]3(C)[C@H](CC[C@@H]4[C@@]5(C)CC[C@H](OC(=O)CC(C)(C)C(=O)O)C(C)(C)[C@@H]5CC[C@]43C)[C@@H]12	Active	Active		Active	Active		0.17	199.41	33.9	
C=C(C)[C@@H]1CC[C@]2(C(=O)NCCC(=O)O)CC[C@]3(C)[C@H](CC[C@@H]4[C@@]5(C)CC[C@H](OC(=O)CC(C)(C)C(=O)O)C(C)(C)[C@@H]5CC[C@]43C)[C@@H]12	Active	Active		Active	Active		0.118	411.01	48.5	
C=C(C)[C@@H]1CC[C@]2(C(=O)NCC(=O)O)CC[C@]3(C)[C@H](CC[C@@H]4[C@@]5(C)CC[C@H](OC(=O)CC(C)(C)C(=O)O)C(C)(C)[C@@H]5CC[C@]43C)[C@@H]12	Active	Active		Active	Active		0.16	309.37	49.5	
C=C(C)[C@@H]1CC[C@]2(C(=O)N[C@@H](CCCCN)C(=O)O)CC[C@]3(C)[C@H](CC[C@@H]4[C@@]5(C)CC[C@H](OC(=O)CC(C)(C)C(=O)O)C(C)(C)[C@@H]5CC[C@]43C)[C@@H]12	inactive	inactive		inactive	inactive		4.33	11.24	48.7	
